Source: paper PMC2860721 (Journal of medicinal chemistry, 2010)
pEC50, pIC50: −log10 of the molar value. In brackets after ≈: the same amount, converted by molar mass.

Assays:
[1] = system: HIV-1NL4-3; assay: HIV-1NL4-3 replication inhibition assay in MT-4 lymphocytes; type: cell-based; details: HIV-1NL4-3 infected MT-4 lymphocytes
Summary of the method: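 MT-4 cells infected with HIV-1 NL4-3 or NL4-3 variants at MOI 0.01. Culture supernatants collected on day 4 post-infection. Viral replication read out by p24 antigen capture ELISA.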

[2] = system: mock-infected MT-2 cells; assay: Compound toxicity by XTT in mock-infected MT-2 cells; type: cell-based; details: Homo sapiens, MT2, read-out: IC50 (concentration that inhibits mock-infected cell growth by 50%)
[3] = system: HIV; details: cited from earlier work
[4] = system: HIV; details: cited from earlier work; remark: listed apart in the source

C=C(C)[C@@H]1CC[C@]2(C(=O)O)CC[C@]3(C)[C@H](CC[C@@H]4[C@@]5(C)CC[C@H](OC(=O)C[C@@](C)(CC)C(=O)O)C(C)(C)[C@@H]5CC[C@]43C)[C@@H]12 [Compound 12b, 3β-O-(3′R-Ethylmethylsuccinyl)-betulinic acid]
antiviral activity [1]: no antiviral activity

C=C(C)[C@@H]1CC[C@]2(C(=O)O)CC[C@]3(C)[C@H](CC[C@@H]4[C@@]5(C)CC[C@H](OC(=O)C[C@H](C)C(=O)O)C(C)(C)[C@@H]5CC[C@]43C)[C@@H]12 [Compound 10, 3β-O-(3′S-Methylsuccinyl)-betulinic acid]
pIC50 [2]: 4.48

C=C(C)[C@@H]1CC[C@]2(C(=O)O)CC[C@]3(C)[C@H](CC[C@@H]4[C@@]5(C)CC[C@H](OC(=O)C[C@](C)(CC)C(=O)O)C(C)(C)[C@@H]5CC[C@]43C)[C@@H]12 [Compound 12a, 3β-O-(3′S-Ethylmethylsuccinyl)-betulinic acid]
antiviral activity [1]: active

C=C(C)C1CCC2(C(=O)O)CCC3(C)C(CCC4C5(C)CCC(OC(=O)C(C)(C)CC(=O)O)C(C)(C)C5CCC43C)C12 (centres unmarked) [3-O-(2′,2′-dimethylsuccinyl) BA]
pEC50 [3]: 5.57

CC1(C)C=C2[C@H]3CC[C@@H]4[C@@]5(C)CCC(=O)C(C)(C)[C@@H]5CC[C@@]4(C)[C@]3(C)CC[C@@]2(C(=O)O)CC1 [Compound 3, moronic acid]
EC50 (anti-HIV activity) [4]: 0.1 µg/mL (≈ 0.22 µM)
